Data: ChEMBL document CHEMBL4396907, “Structure-activity relationship study and biological evaluation of SAC-Garlic acid conjugates as novel anti-inflammatory agents” (Eur J Med Chem, 2019)
Activity calls are given as the source filed them. The calls are words filed in the database; no cut-off is given here.

Tests used:
[1] = molecular target: Toll-like receptor 2 (Mus musculus, UniProt Q9QUN7); test: Antagonist activity at TLR2 in mouse RAW264.7 cells assessed as PAM3CSK4-induced NO production measured after 24 hrs by Griess assay; type: cell-based
Outline: (§1)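 RAW 264.7 cells in DMEM/10% FBS/pen-strep, 80,000 per well, preincubated 24 h at 37 °C, 5% CO2. Nonadherent cells removed, medium changed to plain DMEM. Cells co-treated with compound and 200 ng/mL Pam3CSK4 for 24 h. Nitrite in supernatant measured by modified Griess reagent (sulfanilic acid/phosphoric acid, then naphthylethylenediamine), read at OD560. Triplicate.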

[2] = molecular target: Toll-like receptor 2 (Mus musculus) (UniProt Q9QUN7); test: Antagonist activity at TLR2 in mouse RAW264.7 cells assessed as PAM3CSK4-induced NO production at 150 uM measured after 24 hrs by Griess assay; type: cell-based; outline: as §1
[3] = molecular target: Toll-like receptor 2 (Homo sapiens) (UniProt O60603); test: Inhibition of TLR2 in human HEK-Blue hTLR2 cells assessed as suppression of PAM3CSK4-induced SEAP signaling after 24 hrs by quanti-blue assay; type: cell-based
Outline: (§2)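 HEK-Blue hTLR2 cells (human TLR2, CD14 and NF-κB/AP-1-driven SEAP reporter), 4×10^4 per well, grown 24 h in DMEM/10% FBS. Changed to plain DMEM with compound (0–100 µM) plus 20 ng/ml Pam3CSK4 (TLR1/2) or 20 ng/ml Pam2CSK4 (TLR2/6) for 24 h. Supernatant SEAP read with QUANTI-Blue at 37 °C, OD620 after 15–30 min. Mean ± SD of three independent experiments.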

[4] = molecular target: Toll-like receptor 2 (Homo sapiens) (UniProt O60603); test: Inhibition of TLR2 in human PBMC cells assessed as PAM3CSK4-induced TLR2/Myd88 heterodimerization formation by immunoprecipitation assay; type: cell-based
Outline: (§3)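 Human PBMC, 10^6 cells/mL, given vehicle, Pam3CSK4 (50 ng/mL) or Pam2CSK4 (50 ng/mL) with compound for 24 h. Lysates incubated with anti-TLR2 overnight at 4 °C, then protein A agarose for 4 h. Beads washed three times and boiled in SDS buffer. Immunoprecipitates blotted for TLR1, TLR2, TLR6 and MyD88.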

[5] = molecular target: Toll-like receptor 2 (Mus musculus) (UniProt Q9QUN7); test: Inhibition of TLR2 in mouse RAW264.7 cells assessed as decrease in PAM3CSK4 induced TNF-alpha expression at 25 uM measured after 24 hrs by ELISA relative to control; type: cell-based
Outline: (§4)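 RAW 264.7 cells or human PBMC, 1×10^6 per well in DMEM/10% FBS/pen-strep, treated with compound plus 50 ng/ml Pam3CSK4 for 24 h at 37 °C. Supernatants frozen at −80 °C. TNF-α measured by sandwich ELISA against recombinant standards, triplicate samples. Mean ± SD, three independent experiments.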

[6] = molecular target: Toll-like receptor 2 (Homo sapiens) (UniProt O60603); test: Inhibition of TLR2 in human HEK-Blue hTLR2 cells assessed as suppression of PAM3CSK4-induced SEAP signaling at 25 uM after 24 hrs by quanti-blue assay relative to control; type: cell-based; outline: as §2
[7] = molecular target: TLR2/TLR6 (Homo sapiens) (UniProt O60603+Q9Y2C9); test: Inhibition of PAM2CSK4-induced TLR2/6 activation in human HEK-Blue hTLR2 cells; type: cell-based; outline: as §2
[8] = molecular target: Toll-like receptor 2 (Homo sapiens) (UniProt O60603); test: Inhibition of TLR2 in human THP1 assessed as decrease in PAM3CSK4 induced TNF-alpha expression measured after 4 hrs by ELISA
[9] = molecular target: Toll-like receptor 2 (Mus musculus) (UniProt Q9QUN7); test: Inhibition of TLR2 in mouse RAW264.7 cells assessed as decrease in PAM3CSK4 induced TNF-alpha expression measured after 24 hrs by ELISA; type: cell-based; outline: as §4
[10] = test system: RAW264.7; test: Cytotoxicity against mouse RAW264.7 cells assessed as effect on cell viability at 6.25 to 100 uM cotreated with PAM3CSK4 measured after 24 hrs by MTT assay; type: cell-based; conditions: raw264.7, 24 h
Outline: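 RAW 264.7 cells, 80,000 per well, grown 24 h in DMEM/10% FBS/pen-strep. Medium then switched to plain DMEM containing compound plus Pam3CSK4 (final 200 ng/ml) for 24 h. MTT (5 mg/ml stock in PBS) added for 4 h, formazan dissolved in DMSO, absorbance read at 450 nm.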

[11] = molecular target: Toll-like receptor 2 (Homo sapiens) (UniProt O60603); test: Inhibition of TLR2 in human PBMC cells assessed as PAM2CSK4-induced TLR2/6 heterodimerization formation by immunoprecipitation assay; type: cell-based; outline: as §3
[12] = molecular target: Toll-like receptor 2 (Homo sapiens) (UniProt O60603); test: Inhibition of TLR2 in human PBMC cells assessed as PAM2CSK4-induced TLR2/Myd88 heterodimerization formation by immunoprecipitation assay; type: cell-based; outline: as §3
[13] = molecular target: Toll-like receptor 2 (Homo sapiens) (UniProt O60603); test: Inhibition of TLR2 in human PBMC cells assessed as PAM3CSK4-induced TLR1/2 heterodimerization formation by immunoprecipitation assay; type: cell-based; outline: as §3
[14] = molecular target: Toll-like receptor 3 (Homo sapiens) (UniProt O15455); test: Inhibition of Poly:IC-induced TLR3 activation in human HEK-Blue hTLR3 cells; type: cell-based
Outline: (§5)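 HEK-Blue hTLR4 or hTLR3 reporter cells, 4×10^4 per well, grown 24 h, then switched to plain DMEM with compound (0–50 µM). Stimulant was 20 ng/ml LPS for hTLR4 and 20 µg/ml Poly:IC for hTLR3, for 24 h. Supernatant SEAP measured by QUANTI-Blue at OD620. Vehicle as negative control. Three independent experiments.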

[15] = molecular target: Toll-like receptor 4 (Homo sapiens) (UniProt O00206); test: Inhibition of LPS-induced TLR4 activation in human HEK-Blue hTLR4 cells; type: cell-based; outline: as §5
[16] = molecular target: Toll-like receptor 1/2 (Homo sapiens) (UniProt O60603+Q15399); test: Inhibition of PAM3CSK4-induced TLR1/2 activation in human HEK-Blue hTLR2 cells; type: cell-based; outline: as §2
[17] = molecular target: Toll-like receptor 2 (Homo sapiens) (UniProt O60603); test: Inhibition of TLR2 in human PBMC cells assessed as decrease in PAM3CSK4 induced TNF-alpha expression at 12.5 uM measured after 24 hrs by ELISA relative to control; type: cell-based; outline: as §4
[18] = Inhibition of PAM3CSK4-induced TLR2 expression in human HEK-Blue Htlr2 cells at 12.5 uM by Western blot analysis relative to control; type: functional; conditions: HEK-Blue hTLR2, read-out: INH
Outline: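 HEK-Blue hTLR2 cells, 1.5×10^6 per well, grown 24 h, then in plain DMEM with compound and 50 ng/mL Pam3CSK4 for 24 h. Lysed in RIPA/PMSF. Equal lysate amounts run on SDS-PAGE and transferred to nitrocellulose. Blocked in 5% milk, probed overnight at 4 °C with anti-TLR2, then HRP secondary.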

Toll-like receptor 2 (Homo sapiens), sequence (O60603 whole entry): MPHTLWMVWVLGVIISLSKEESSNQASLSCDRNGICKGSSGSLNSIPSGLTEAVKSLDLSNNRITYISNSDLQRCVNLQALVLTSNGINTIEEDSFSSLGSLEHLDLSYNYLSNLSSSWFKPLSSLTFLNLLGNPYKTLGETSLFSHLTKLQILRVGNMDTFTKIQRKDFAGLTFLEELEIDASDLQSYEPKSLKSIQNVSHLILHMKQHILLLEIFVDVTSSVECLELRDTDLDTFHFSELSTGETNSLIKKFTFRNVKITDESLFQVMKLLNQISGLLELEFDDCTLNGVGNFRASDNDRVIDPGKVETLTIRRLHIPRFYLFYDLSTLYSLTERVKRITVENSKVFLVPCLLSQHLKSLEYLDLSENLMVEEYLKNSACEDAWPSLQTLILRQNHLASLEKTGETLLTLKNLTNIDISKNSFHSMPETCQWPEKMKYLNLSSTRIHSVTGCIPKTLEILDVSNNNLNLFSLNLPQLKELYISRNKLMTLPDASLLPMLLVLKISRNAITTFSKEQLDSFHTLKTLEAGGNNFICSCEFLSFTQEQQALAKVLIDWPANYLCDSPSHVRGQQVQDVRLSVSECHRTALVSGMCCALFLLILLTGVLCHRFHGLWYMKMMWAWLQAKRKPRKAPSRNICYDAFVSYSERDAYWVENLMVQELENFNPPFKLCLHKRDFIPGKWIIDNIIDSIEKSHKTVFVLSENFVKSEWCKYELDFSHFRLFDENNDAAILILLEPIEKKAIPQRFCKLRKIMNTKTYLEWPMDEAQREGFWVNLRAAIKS
Toll-like receptor 2 (Mus musculus), sequence (Q9QUN7 whole entry): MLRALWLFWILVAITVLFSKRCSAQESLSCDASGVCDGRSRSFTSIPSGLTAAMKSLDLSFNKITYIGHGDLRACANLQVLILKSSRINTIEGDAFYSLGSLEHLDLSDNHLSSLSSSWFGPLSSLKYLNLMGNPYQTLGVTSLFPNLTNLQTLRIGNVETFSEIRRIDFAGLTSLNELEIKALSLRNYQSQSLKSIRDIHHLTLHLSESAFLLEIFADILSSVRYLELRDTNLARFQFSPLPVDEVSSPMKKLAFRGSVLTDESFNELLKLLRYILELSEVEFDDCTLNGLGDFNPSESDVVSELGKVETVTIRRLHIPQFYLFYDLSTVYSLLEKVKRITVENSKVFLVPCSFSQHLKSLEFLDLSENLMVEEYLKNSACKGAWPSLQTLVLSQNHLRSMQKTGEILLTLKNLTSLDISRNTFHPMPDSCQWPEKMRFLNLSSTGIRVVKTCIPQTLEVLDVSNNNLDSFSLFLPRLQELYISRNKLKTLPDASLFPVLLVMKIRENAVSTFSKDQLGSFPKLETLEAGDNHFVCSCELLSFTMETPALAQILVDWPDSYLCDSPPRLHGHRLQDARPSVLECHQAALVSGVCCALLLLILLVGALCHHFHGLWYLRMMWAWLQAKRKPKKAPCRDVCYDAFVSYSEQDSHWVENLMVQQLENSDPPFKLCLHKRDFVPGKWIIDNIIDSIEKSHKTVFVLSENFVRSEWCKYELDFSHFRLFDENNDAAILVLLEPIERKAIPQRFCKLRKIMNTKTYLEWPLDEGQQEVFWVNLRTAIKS
Toll-like receptor 2, sequence (Q9QUN7 whole entry): as above
Toll-like receptor 4 (Homo sapiens), sequence (O00206 whole entry): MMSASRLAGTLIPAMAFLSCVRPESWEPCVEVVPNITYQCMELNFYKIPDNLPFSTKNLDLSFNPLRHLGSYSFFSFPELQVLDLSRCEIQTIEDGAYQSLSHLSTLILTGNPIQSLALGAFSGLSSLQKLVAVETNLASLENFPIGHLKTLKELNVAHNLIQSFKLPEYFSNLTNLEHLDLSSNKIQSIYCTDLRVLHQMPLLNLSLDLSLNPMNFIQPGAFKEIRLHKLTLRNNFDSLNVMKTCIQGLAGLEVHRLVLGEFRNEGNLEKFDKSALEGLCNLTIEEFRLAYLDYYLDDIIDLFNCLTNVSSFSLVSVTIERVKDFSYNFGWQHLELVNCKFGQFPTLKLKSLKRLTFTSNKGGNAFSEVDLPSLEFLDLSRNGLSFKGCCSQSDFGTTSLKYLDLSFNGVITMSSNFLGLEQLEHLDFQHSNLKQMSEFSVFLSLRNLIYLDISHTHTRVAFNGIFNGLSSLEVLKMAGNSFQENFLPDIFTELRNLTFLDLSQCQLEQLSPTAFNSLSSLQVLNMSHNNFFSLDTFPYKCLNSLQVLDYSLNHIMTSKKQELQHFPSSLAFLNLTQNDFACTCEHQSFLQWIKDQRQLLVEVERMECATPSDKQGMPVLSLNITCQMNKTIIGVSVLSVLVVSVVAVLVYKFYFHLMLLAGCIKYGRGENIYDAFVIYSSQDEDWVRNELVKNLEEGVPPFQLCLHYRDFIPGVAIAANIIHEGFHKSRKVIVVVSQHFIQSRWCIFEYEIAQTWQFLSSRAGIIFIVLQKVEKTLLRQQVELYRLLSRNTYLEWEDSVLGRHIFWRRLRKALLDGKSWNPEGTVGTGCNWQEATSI
Toll-like receptor 3 (Homo sapiens), sequence (O15455 whole entry): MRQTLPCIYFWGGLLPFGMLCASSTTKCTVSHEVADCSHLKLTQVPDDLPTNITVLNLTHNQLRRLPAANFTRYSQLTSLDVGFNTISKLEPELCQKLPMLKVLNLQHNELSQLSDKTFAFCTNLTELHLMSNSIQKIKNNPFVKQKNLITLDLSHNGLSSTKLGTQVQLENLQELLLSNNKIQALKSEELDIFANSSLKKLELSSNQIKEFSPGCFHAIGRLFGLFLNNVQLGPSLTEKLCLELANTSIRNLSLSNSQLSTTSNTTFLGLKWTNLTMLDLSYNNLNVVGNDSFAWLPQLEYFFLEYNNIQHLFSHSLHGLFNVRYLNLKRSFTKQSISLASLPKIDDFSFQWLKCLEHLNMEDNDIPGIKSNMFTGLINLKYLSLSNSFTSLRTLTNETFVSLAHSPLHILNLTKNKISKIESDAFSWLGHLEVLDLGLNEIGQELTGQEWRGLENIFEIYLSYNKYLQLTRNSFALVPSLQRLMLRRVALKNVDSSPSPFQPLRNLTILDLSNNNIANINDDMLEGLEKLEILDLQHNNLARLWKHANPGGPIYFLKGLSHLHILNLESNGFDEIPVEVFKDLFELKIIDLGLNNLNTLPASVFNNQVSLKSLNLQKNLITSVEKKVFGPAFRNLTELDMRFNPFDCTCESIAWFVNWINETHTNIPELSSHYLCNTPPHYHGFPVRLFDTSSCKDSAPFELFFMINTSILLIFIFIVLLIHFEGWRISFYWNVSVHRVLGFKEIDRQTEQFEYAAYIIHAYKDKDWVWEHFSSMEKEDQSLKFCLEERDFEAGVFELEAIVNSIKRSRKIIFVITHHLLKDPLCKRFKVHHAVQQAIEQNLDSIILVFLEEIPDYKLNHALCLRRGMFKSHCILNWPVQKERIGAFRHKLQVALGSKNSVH

Structure (SMILES)	IC50 [1]	other results
COC(=O)[C@H](CSCc1ccccc1)NC(=O)c1cc(OC)c(OC)c(OC)c1	32.6 µM	–
C=CCCCSC[C@H](NC(=O)c1cc(O)cc(O)c1)C(=O)OC	57.7 µM	–
N[C@@H](CSCc1ccccc1)C(=O)O	–	Activity [2]: inactive
C#CCSC[C@H](NC(=O)c1ccc(O)cc1)C(=O)OC	54.8 µM	–
C=CCCCSC[C@H](NC(=O)c1ccc(O)cc1)C(=O)OC	53 µM	–
C=CCCSC[C@H](NC(=O)c1cc(OC)c(OC)c(OC)c1)C(=O)OC	27.3 µM	–
C=CCCSC[C@H](NC(=O)c1cc(O)cc(O)c1)C(=O)OC	35.8 µM	–
COC(=O)[C@H](CSCc1ccc(F)cc1)NC(=O)c1cc(O)c(O)c(O)c1	50.2 µM	–
O=C(O)c1ccc(O)cc1 [PARABEN]	118 µM	–
O=C(O)c1cc(O)c(O)c(O)c1 [GALLIC ACID]	69.3 µM	–
C=CCSC[C@H](N)C(=O)O	–	inhibition [3]: inactive; Activity [2]: inactive
COC(=O)[C@H](CSCc1ccccc1)NC(=O)c1cc(O)cc(O)c1	50.5 µM	–
COC(=O)[C@H](CSCc1ccccc1)NC(=O)c1ccc(O)cc1	52.1 µM	–
C=CCCSC[C@H](NC(=O)c1cc(O)c(O)c(O)c1)C(=O)OC	57.7 µM	–
C#CCSC[C@H](NC(=O)c1cc(O)c(O)c(O)c1)C(=O)OC	71.5 µM	–
COC(=O)[C@H](CSCc1ccc(F)cc1)NC(=O)c1cc(OC)c(OC)c(OC)c1	28.6 µM	–
COC(=O)[C@@H](N)CSCc1ccc(F)cc1	99.6 µM	–
C#CCSC[C@H](NC(=O)c1cc(OC)c(OC)c(OC)c1)C(=O)OC	53.2 µM	–
C=CCCSC[C@H](NC(=O)c1ccc(O)cc1)C(=O)OC	54.9 µM	–
COC(=O)[C@H](CSCc1ccc(F)cc1)NC(=O)c1ccc(O)cc1	37.3 µM	–

Structure (SMILES)	IC50 [1]	other results
C=CCSC[C@H](NC(=O)c1ccc(O)cc1)C(=O)OC	40.5 µM	–
COc1cc(C(=O)O)cc(OC)c1OC [3,4,5-TRIMETHOXYBENZOIC ACID]	53.8 µM	–
COC(=O)[C@@H](N)CSCc1ccccc1	117 µM	–
C=CCCCSC[C@H](N)C(=O)O	–	Activity [2]: inactive
COC(=O)[C@H](CSCc1ccccc1)NC(=O)c1cc(O)c(O)c(O)c1	60.7 µM	–
C#CCSC[C@H](N)C(=O)O	–	Activity [2]: inactive
C#CCSC[C@H](N)C(=O)OC	94.4 µM	–
C#CCSC[C@H](NC(=O)c1cc(O)cc(O)c1)C(=O)OC	41.8 µM	–
C=CCSC[C@H](NC(=O)c1cc(OC)c(OC)c(OC)c1)C(=O)OC	49.3 µM	–
C=CCSC[C@H](NC(=O)c1cc(O)cc(O)c1)C(=O)OC	58.5 µM	–
C=CCCCSC[C@H](NC(=O)c1cc(O)c(O)c(O)c1)C(=O)OC	39.2 µM	–
COC(=O)[C@H](CSCc1ccc(F)cc1)NC(=O)c1cc(O)cc(O)c1	38.3 µM	–
C=CCCCSC[C@H](N)C(=O)OC	31.3 µM	–
N[C@@H](CSCc1ccc(F)cc1)C(=O)O	–	Activity [2]: inactive
C=CCCCSC[C@H](NC(=O)c1cc(OC)c(OC)c(OC)c1)C(=O)OC	22.5 µM	inhibition [4]: Active; inhibition [5]: 50%; inhibition [6]: 50%; inhibition [7]: Active; inhibition [8]: Active; inhibition [9]: Dose-dependent effect; Activity [10]: Non-Toxic; inhibition [3]: Dose-dependent effect; inhibition [11]: Active; inhibition [12]: Active; inhibition [13]: Active; inhibition [14]: inactive; inhibition [15]: inactive; inhibition [16]: Active; inhibition [17]: > 95%; inhibition at 12.5 µM [18]: > 90%
C=CCSC[C@H](NC(=O)c1cc(O)c(O)c(O)c1)C(=O)OC	52.1 µM	–
C=CCCSC[C@H](N)C(=O)OC	45.5 µM	–
C=CCSC[C@H](N)C(=O)OC	54.4 µM	–
C=CCCSC[C@H](N)C(=O)O	–	Activity [2]: inactive
O=C(O)c1cc(O)cc(O)c1 [3,5-DIHYDROXYBENZOIC ACID]	117 µM	–
